PG9 Ab binder: PG9 antibody binding by small molecule; TR-FRET gp120-PG9 antibody binding; inhibition, % at 6.7 µM; actives 0.43% (n = 360,000); AID 624416; in the data active = inhibition above about 8.5%
NR2E3 ag-1: agonists of human NR2E3 nuclear receptor | CHO-S Gal4-NCOR/VP16-NR2E3 two-hybrid, luciferase | AID 602229 | inhibition of corepressor binding, % at 3.98 µM | Q9Y5X4 | actives 0.35% (n = 360,000);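 active = inhibition above the mean of all tested compounds plus 3 SD, cut at about 70% in these data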;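 also: higher means lower luciferase signal from less NR2E3 corepressor binding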
NR2E3 ag-2: agonists of human nuclear receptor NR2E3 | actives 0.12% (n = 320,000) | AID 2300 | Q9Y5X4 | inhibition of corepressor binding, % at 4.78 µM | GST-NR2E3/biotin-RetCOR TR-FRET, 1536-well;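 active = percent inhibition above the cutoff of mean plus 3 SD of all tested compounds, set per screening campaign, cut at about 20% in these data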
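Test system: GST-NR2E3 and biotin-RetCOR proteins | Quantity: 1.35 nM GST-tagged NR2E3 final | Medium: Tris pH 7.5 | Also added: 7 nM biotin-RetCOR | Dosing: Compound at 4.8 µM, single dose | Timing: 5 h at 4 °C | Detection: Time-resolved FRET | Read-out basis: Percent inhibition | Benchmarks: Biotin wells as high control, 0.6% DMSO wells as low control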
NR1D1 modulator: modulators of human Rev-erb alpha DNA binding; activity, % at 10 µM; Rev-erbα–FITC-DNA binding, fluorescence polarization, 90 min; actives 0.79% (n = 370,000);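 active = activity above about 14%, limit read from the data; passing the limit was not always enough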
Target sequence (P20393 whole entry, looked up): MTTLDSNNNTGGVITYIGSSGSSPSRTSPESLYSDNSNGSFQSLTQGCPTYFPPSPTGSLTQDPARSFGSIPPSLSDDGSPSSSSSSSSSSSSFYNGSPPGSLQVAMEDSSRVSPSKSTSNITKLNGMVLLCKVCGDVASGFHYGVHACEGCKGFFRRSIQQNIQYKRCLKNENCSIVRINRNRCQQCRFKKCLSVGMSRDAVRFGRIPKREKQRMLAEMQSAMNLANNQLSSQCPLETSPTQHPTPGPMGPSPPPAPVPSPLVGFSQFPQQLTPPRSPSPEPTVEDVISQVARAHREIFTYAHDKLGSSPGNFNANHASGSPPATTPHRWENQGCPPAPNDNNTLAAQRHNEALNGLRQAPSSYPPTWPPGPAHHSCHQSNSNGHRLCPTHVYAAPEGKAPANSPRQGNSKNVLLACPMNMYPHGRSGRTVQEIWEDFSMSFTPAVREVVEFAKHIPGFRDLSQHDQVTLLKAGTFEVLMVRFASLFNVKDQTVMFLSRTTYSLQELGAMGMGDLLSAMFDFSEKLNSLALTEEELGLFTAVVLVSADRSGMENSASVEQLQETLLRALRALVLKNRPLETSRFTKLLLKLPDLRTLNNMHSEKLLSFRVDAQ
rCAG RNA binder: molecules binding r(CAG) RNA repeats | r(CAG) RNA repeat, TO-PRO-1 dye displacement fluorescence | inhibition, % at 3 µM | actives 1.3% (n = 370,000);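 active = inhibition above the plate cutoff, the mean of all test compounds on that plate plus 3 SD, cut at about 35% in these data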;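 also: higher means more dye released from RNA so lower well fluorescence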
NR2E3 ag conf: NR2E3 agonism confirmed in two-hybrid assay; shares compounds with NR2E3 ag-1; inhibition, % at 3.98 µM; actives 51% (n = 2,300); AID 624378; CHO-S mammalian two-hybrid NR2E3-NCOR, luciferase luminescence;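 active = average inhibition above a cutoff equal to the mean inhibition of all tested compounds plus one SD, cut at about 70% in these data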
VP16 counter: GAL4-VP16 reporter inhibition in NR2E3 agonist counterscreen; shares compounds with NR2E3 ag-1; CHO-S GAL4-VP16 luciferase reporter, luminescence; inhibition, % at 3.98 µM; actives 29% (n = 2,300);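 active = mean inhibition above a cutoff equal to the average over all tested compounds plus one standard deviation, cut at about 70% in these data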;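 also: luciferase from a UAS reporter driven by GAL4-VP16 transactivation; higher means less reporter light so more repression of VP16 activity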
PG9 binder conf: confirmation of small molecules binding HIV-1 gp120 antibody PG9 | shares compounds with PG9 Ab binder | TR-FRET PG9 antibody binding, biochemical | inhibition, % at 6.7 µM | actives 90% (n = 1,500); in the data active = inhibition above about 9%
PGV04 Ab binding: binds control antibody PGV04 in PG9 binder counter-screen | shares compounds with PG9 Ab binder | actives 95% (n = 1,500) | inhibition, % at 6.7 µM | TR-FRET PGV04 antibody-gp120 binding, biochemical | AID 651604; in the data active = inhibition above about 9.5%
rCAG binder conf: r(CAG) RNA repeat binding, confirmation | shares compounds with rCAG RNA binder | TO-PRO-1 dye displacement fluorescence | inhibition, % at 3 µM | actives 70% (n = 4,300) | AID 652065;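 active = inhibition above a per-plate cutoff, the mean inhibition of sample wells plus 3 SD, cut at about 35% in these data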;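 also: loss of TO-PRO-1 fluorescence as compound displaces dye from 1x1 AA loop RNA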
DNA CAG counter: counter-screen for rCAG RNA binders: DNA CAG dye complex inhibitors; actives 94% (n = 4,300); shares compounds with rCAG RNA binder; d(CAG) DNA oligo TO-PRO-1 dye displacement, fluorescence; inhibition, % at 3 µM; AID 652068;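 active = inhibition above its plate's cutoff, the mean test-well inhibition plus 3 SD, cut at about 4.8% in these data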;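 also: hits displace the dye from DNA and so lower well fluorescence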
dCAG dye DR: disrupts DNA CAG TO-PRO-1 complex in dose response; DNA CAG/GTC duplex TO-PRO-1 dye displacement fluorescence; AID 686960; shares compounds with rCAG RNA binder; actives 20% (n = 250); IC50, µM; in the data active = IC50 below about 10 µM
Each line names hits and unclear results; the compound was inactive in the other large screens (follow-up assays come after a bar, where shown). Compounds with a hit are over-represented: about 2.6% of the library has one in this group of screens.

COc1ccc(CNC(=O)c2cn(Cc3ccc(S(=O)(=O)N(C)C)cc3)c(=O)s2)cc1	none (no result: NR2E3 ag-2)
CCCCN1CCCCC1(C)C(=O)NCc1cccc(OC)c1 (stereo not given)	none (no result: NR2E3 ag-2)
Cc1cc(C)c(CN2CCN(C(=O)Cn3cnc4c(NCc5ccccc5)ncnc43)CC2)c(C)c1	NR2E3 ag-1 83 (no result: NR2E3 ag-2) | NR2E3 ag conf 88 | VP16 counter inactive
CCOC(=O)c1c(NC(=O)/C=C/C(=O)O)sc(C)c1-c1ccc(C(C)(C)C)cc1	rCAG RNA binder 80.2 | NR2E3 ag conf inactive | VP16 counter inactive | rCAG binder conf 73.2 | DNA CAG counter 34.5 | dCAG dye DR 7.62
OCC[C@H]1C[C@H](O)[C@@H](O)[C@@]2(Cc3ccccc3O2)O1	none
Cc1ccc(S(=O)(=O)N2[C@@H](c3cccc(Cl)c3)C(C(=O)O)=CC[C@H]2c2ccc(C(C)C)cc2)cc1	NR2E3 ag-1 72.5, rCAG RNA binder 84.9 | NR2E3 ag conf inactive | VP16 counter inactive | rCAG binder conf 79.9 | DNA CAG counter 45.4
COC(=O)[C@]12C[C@H](CC(=O)NCc3cccc(C(F)(F)F)c3)C(=O)N(CCC3=CCCCC3)C1=C[C@H](C(C)(C)C)O[C@@H]2C	none (no result: NR2E3 ag-1, NR2E3 ag-2)
Cc1ccc(C)c(S(=O)(=O)Nc2ccccc2C(=O)Nc2cc(C)on2)c1	rCAG RNA binder 77.0 | NR2E3 ag conf inactive | VP16 counter inactive | rCAG binder conf 76.8 | DNA CAG counter 32.0 | dCAG dye DR inactive
Cc1ccc(-c2nsc(SCC(=O)NCc3ccc4c(c3)OCO4)n2)cc1	PG9 Ab binder 15.8 | PG9 binder conf 17.7 | PGV04 Ab binding 21.0
COc1ccccc1-c1n[nH]c(=S)o1	PG9 Ab binder 18.3 | PG9 binder conf 13.5 | PGV04 Ab binding 24.0
O=C(CSc1nc2ccccc2o1)NC1CCCC1	none
O=[N+]([O-])c1cc(F)cc(F)c1Nc1ccc(F)cc1	none (no result: NR2E3 ag-2)
O=C1C=CC(=Nc2ccc3c(c2)Cc2ccccc2-3)O1	none (no result: NR2E3 ag-2)
C#CC(C)(O)C1CC(CC(=O)O)C1(C)C (stereo not given)	none (no result: PG9 Ab binder, NR2E3 ag-2, NR1D1 modulator, rCAG RNA binder)
O=C1NC(=S)S/C1=C\c1cc(Cl)cc(Cl)c1O	rCAG RNA binder 38.0 (no result: NR2E3 ag-2) | NR2E3 ag conf 73.0 | VP16 counter inactive | rCAG binder conf 46.7 | DNA CAG counter 15.3
Cc1ccccc1COC(=O)c1cc([N+](=O)[O-])ccc1N1CCOCC1	none
COc1cc(/C=C2\CC/C(=C\c3cc(OC)c(O)c(OC)c3)C2=O)cc(OC)c1O	NR2E3 ag-1 77.2, rCAG RNA binder 35.6 | NR2E3 ag conf 96.4 | VP16 counter inactive | rCAG binder conf 40.5 | DNA CAG counter 15.5
COc1cc(C(=O)Nc2ccc(S(=O)(=O)Nc3cc(C)nc(C)n3)cc2)cc(OC)c1OC	none
COc1ccc(/C=C/C(=O)OCC(=O)NC2CCCC2)cc1OC	none (no result: NR2E3 ag-2)
O=C(Nc1scc(-c2ccccc2)c1C(=O)O)c1ccccc1Cl	none
O=S(=O)(N=C1C=CC(=NS(=O)(=O)c2ccccc2)c2ccccc21)c1ccccc1	none (no result: NR2E3 ag-2)
COCCNC(=S)N(C)[C@H]1C[C@H]2c3[nH]c4ccccc4c3CCN2C(=O)[C@H]1[C@H](C)O	none (no result: NR2E3 ag-1, NR2E3 ag-2)
CCOC(=O)c1c(NC(=O)/C=C\C(=O)O)sc(C)c1-c1ccccc1	none
O=c1cc(-c2ccccc2)nc2c(-c3ccccc3)c(C(F)(F)F)[nH]n12	rCAG RNA binder 91.8 | NR2E3 ag conf 100.3 | VP16 counter 76.5 | rCAG binder conf 76.8 | DNA CAG counter 41.6
Cc1ccc(NC(=O)CSc2nnc3n2CCCCC3)cc1S(=O)(=O)N1CCOCC1	none (no result: NR2E3 ag-2)
COc1ccc(CC2(CO)CCN(CC3=Cc4cc(Cl)ccc4OC3)CC2)cc1	none | NR2E3 ag conf 96 | VP16 counter 74
O=C(Nc1ccc(Br)c2ccccc12)c1ccc2ccccc2c1O	PG9 Ab binder 35.5, NR2E3 ag-1 107.2, NR2E3 ag-2 37.5, rCAG RNA binder 77.3 | NR2E3 ag conf 98.8 | VP16 counter 78.8 | PG9 binder conf 30.7 | PGV04 Ab binding 36.5 | rCAG binder conf 78.2 | DNA CAG counter 40.0
O=c1cc(-c2ccccc2Cl)oc2c([N+](=O)[O-])c(O)cc(O)c12	NR2E3 ag-1 98.0, rCAG RNA binder 50.9 | NR2E3 ag conf 98.7 | VP16 counter 90.7 | rCAG binder conf 35.4 | DNA CAG counter 11.6
COc1ccc(Nc2nc(C)nc3c2oc2ccccc23)c(OC)c1	PG9 Ab binder 12.7 | PG9 binder conf 14.5 | PGV04 Ab binding 21.9
CCc1ccc(NCc2ccc(OC)c(Cn3ccnc3)c2)cc1	none | NR2E3 ag conf inactive | VP16 counter inactive
CCC1(O)C(=O)OCc2c1cc1n(c2=O)Cc2cc3cc(O)ccc3nc2-1 (stereo not given)	PG9 Ab binder 19 (no result: NR2E3 ag-2) | NR2E3 ag conf 90 | VP16 counter inactive | PG9 binder conf 16 | PGV04 Ab binding 31
N#Cc1c(-c2ccccc2)cc(-c2ccccc2)nc1SCCC(=O)O	rCAG RNA binder 61.2 | NR2E3 ag conf 74.4 | VP16 counter inactive | rCAG binder conf 65.6 | DNA CAG counter 28.0 | dCAG dye DR inactive

Assay outcomes (PubChem BioAssay)
